Results: PMC11609979 (Chemical Science, 2024)
pIC50: −log10 of the molar value. Each block holds one molecule with its values, some of them ahead of it.

Experiments:
A549 cells [1] = experiment: Seahorse MitoStress Test; assay type: cell-based; conditions: for Lowest concentration for inhibition of OCR, Dark: 1 h incubation, no irradiation
In short: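 OCR/ECAR were measured by extracellular flux with sequential oligomycin, FCCP, then rotenone/antimycin A. Basal, maximal and non-mitochondrial respiration were derived. OCR IC50 was taken from maximal respiration. The phenotype map plots basal versus stressed states.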

A549 cells [2] = experiment: Cell cytotoxicity; assay type: cell-based; conditions: Homo sapiens, A549, 72 h, read-out: IC50 (±St. Dev.) Light
In short: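 A549 cells were exposed to test compound and viability was read 72 h after treatment. Dark samples were protected from light. IC50 was taken from dose–response curves, n = 3.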

A549 cells [3] = experiment: Seahorse Glycolytic Rate Test; assay type: cell-based; conditions: irradiation with red light 660 nm
In short: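 A549 cells were incubated 1 h with test compound, kept dark or irradiated. Irradiation used indigo 450 nm light (485 mW cm^-2) or red 660 nm light (16 mW cm^-2). Concentrations were chosen from light/dark cytotoxicity to keep cells viable. Glycolysis was blocked by 2-deoxyglucose injection, then non-glycolytic acidification was measured. Mitochondrial acidification was also read out.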

[4] = cited from earlier work

SMILES: N.N.[Cl][Pt][Cl] [Cisplatin]
Lowest concentration for inhibition of OCR, Dark (A549 cells [1]; A549 cells): >20 µM

pIC50 (A549 cells [1]; Homo sapiens, A549, read-out: OCR IC50 (from maximal respiration dose-response)): 5.92
SMILES: CCCCCCOC(C)c1c(C)c2cc3nc(c4c5[nH]c(cc6nc(cc1[nH]2)C(C)=C6CC)c(C)c5C(=O)C4)[C@@H](CCC(=O)O)[C@@H]3C (stereo partly shown) [HPPH, 2-(1-hexyloxyethyl)-2-devinylpyropheophorbide-a]
pIC50 (A549 cells [2]): 5.43
Concentration with PER showing no glycolytic activity (A549 cells [3]): 10 µM
log P [4]: ~6.0
Cellular respiration in the absence of light (A549 cells [1]; A549 cells, 1 h, dark, Fig. 3A and C): unaffected
Lowest concentration for inhibition of OCR, Dark (A549 cells [1]; A549 cells): 3 µM
Cellular respiration following irradiation (A549 cells [1]; A549 cells, indigo light for 3, red light (660 nm) for HPPH, Fig. 3B and D): marked concentration-dependent decrease
Fold lower than the IC50 for cytotoxicity (quiescent phenotype concentration) (A549 cells [1]; A549 cells, red light): 10 fold
Concentration inducing the quiescent phenotype (A549 cells [1]; A549 cells, red light, Fig. S10): 0.37 µM
